Reference: ChEMBL document CHEMBL1149866, “Cytotoxic diterpenoids from Euphorbia helioscopia” (J Nat Prod, 2008)

What was measured:
[1] = system: MDA-MB-231; test: Cytotoxicity against human MDA-MB-231 cells by MTT method; type: functional, cell-based
Procedure, shortened: (§1)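 HeLa (human cervical carcinoma) and MDA-MB-231 (breast tumor) cells; MTT viability read-out run per a previously published protocol; IC50 determined; adriamycin as positive control.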

[2] = system: HeLa; test: Cytotoxicity against human HeLa cells by MTT method; type: functional, cell-based; procedure, shortened: as §1

| Compound | IC50 [1] | IC50 [2] |
| --- | --- | --- |
| CC(=O)O[C@@H]1C[C@@H](OC(C)=O)C(C)(C)[C@H](O)[C@H]2O[C@@]3(C[C@H](C)[C@H](OC(=O)c4ccccc4)[C@@H]3/C=C/1C)[C@@H](OC(C)=O)[C@H]2C | > 10 µM | > 10 µM |
| CC(=O)O[C@@H]1[C@H](C)/C=C/C(C)(C)C(=O)C[C@@H](OC(=O)c2ccccc2)/C(CO)=C/[C@H]2[C@@H](OC(=O)c3ccccc3)[C@H](C)C[C@]12OC(C)=O | > 10 µM | > 10 µM |
| CC(=O)O[C@H]1[C@@H](C)/C=C/C(C)(C)[C@H](O)C[C@@H](O)/C(C)=C/[C@H]2[C@@H](OC(=O)c3ccccc3)[C@@H](C)C[C@@]21O | > 10 µM | > 10 µM |
| CC(=O)O[C@@H]1[C@H]2O[C@@]3(C[C@H](C)[C@H](OC(=O)c4ccccc4)[C@@H]3/C=C(\C)[C@H](OC(C)=O)C[C@@H](OC(C)=O)C1(C)C)[C@@H](OC(C)=O)[C@H]2C | > 10 µM | > 10 µM |
| CC(=O)O[C@@H]1C[C@@H](OC(C)=O)C(C)(C)/C=C/[C@H](C)[C@H](OC(C)=O)[C@@]2(O)C[C@H](C)[C@H](OC(=O)c3ccccc3)[C@@H]2/C=C/1CO | > 10 µM | > 10 µM |
| CC(=O)O[C@@H]1C[C@@H](O)C(C)(C)/C=C/[C@H](C)[C@H](OC(C)=O)[C@@]2(O)C[C@H](C)[C@H](OC(=O)c3ccccc3)[C@@H]2/C=C/1C [EUPHORNIN B] | > 10 µM | > 10 µM |
| CC(=O)O[C@@H]1C[C@@H](OC(C)=O)C(C)(C)/C=C/[C@H](C)[C@H](OC(C)=O)[C@@]2(O)C[C@H](C)[C@H](OC(=O)c3ccccc3)[C@@H]2/C=C/1C [EUPHORNIN] | 13.4 µM | 3.1 µM |
| CC(=O)O[C@@H]1[C@H](C)/C=C/C(C)(C)C(=O)C[C@@H](OC(=O)c2ccccc2)/C(C)=C/[C@H]2[C@@H](OC(=O)c3ccccc3)[C@H](C)C[C@]12OC(C)=O [EUPHOSCOPIN C] | > 10 µM | > 10 µM |
| CC1=C2C=C3CC[C@@H]4C(C)(C)[C@H](O)CC[C@@]4(C)[C@@H]3C[C@H]2OC1=O [HELIOSCOPINOLIDE A] | 2.1 µM | 0.11 µM |
